Reference: ChEMBL document CHEMBL4368898, “Tridecaptin-inspired antimicrobial peptides with activity against multidrug-resistant Gram-negative bacteria” (Medchemcomm, 2019)
Converted amounts (≈) assume the structure as drawn. Where a SMILES comes first, the peptide text is derived from it. [ ]: non-standard residue; d: D form. The star is where a group is joined. d(aIle) = CC[C@H](C)[C@@H](N)C(=O)O; dOrn = NCCC[C@@H](N)C(=O)O; dDab = NCC[C@@H](N)C(=O)O; Octanoyl = CCCCCCCC(=O)*; Orn = NCCC[C@H](N)C(=O)O; Dab = NCC[C@H](N)C(=O)O

Columns and labels:
Format in all cases: functional
Acinetobacter baumannii [1] = experiment: Antimicrobial activity against carbapenemase-non-producing Acinetobacter baumannii assessed as inhibition of bacterial growth incubated for 18 hrs by CLSI based serial broth dilution method
How it was run: (§1)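 MIC by microbroth dilution, run in duplicate, reported in μg mL−1 to three significant figures. The Gram-negative panel includes environmental isolates from sewage-contaminated water in Lebanon and clinical isolates from patients. Strains are classed by carbapenemase production.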

Acinetobacter baumannii [2] = experiment: Antimicrobial activity against carbapenemase-producing Acinetobacter baumannii ACM 11 assessed as inhibition of bacterial growth incubated for 18 hrs by CLSI based serial broth dilution method; settings: ACM 11, 18 h; how it was run: as §1
Acinetobacter baumannii [3] = experiment: Antimicrobial activity against carbapenemase-producing Acinetobacter baumannii ACM 29 assessed as inhibition of bacterial growth incubated for 18 hrs by CLSI based serial broth dilution method; settings: ACM 29, 18 h; how it was run: as §1
Enterobacter cloacae = experiment: Antimicrobial activity against carbapenemase-producing Enterobacter cloacae […] assessed as inhibition of bacterial growth incubated for 18 hrs by CLSI based serial broth dilution method; how it was run: as §1
Klebsiella pneumoniae [4] = experiment: Antimicrobial activity against carbapenemase-non-producing Klebsiella pneumoniae assessed as inhibition of bacterial growth incubated for 18 hrs by CLSI based serial broth dilution method; how it was run: as §1
Klebsiella pneumoniae [5] = experiment: Antimicrobial activity against carbapenemase-producing Klebsiella pneumoniae IMP 170 assessed as inhibition of bacterial growth incubated for 18 hrs by CLSI based serial broth dilution method; settings: IMP 170, 18 h; how it was run: as §1
Klebsiella pneumoniae [6] = experiment: Antimicrobial activity against carbapenemase-producing Klebsiella pneumoniae IMP 177 assessed as inhibition of bacterial growth incubated for 18 hrs by CLSI based serial broth dilution method; settings: IMP 177, 18 h; how it was run: as §1
Klebsiella pneumoniae [7] = experiment: Antimicrobial activity against carbapenemase-producing Klebsiella pneumoniae IMP 204 assessed as inhibition of bacterial growth incubated for 18 hrs by CLSI based serial broth dilution method; settings: IMP 204, 18 h; how it was run: as §1
Klebsiella pneumoniae [8] = experiment: Antimicrobial activity against carbapenemase-producing Klebsiella pneumoniae IMP 216 assessed as inhibition of bacterial growth incubated for 18 hrs by CLSI based serial broth dilution method; settings: IMP 216, 18 h; how it was run: as §1
Klebsiella pneumoniae [9] = experiment: Antimicrobial activity against carbapenemase-producing Klebsiella pneumoniae IMP 485 assessed as inhibition of bacterial growth incubated for 18 hrs by CLSI based serial broth dilution method; settings: IMP 485, 18 h; how it was run: as §1
Pseudomonas oleovorans = experiment: Antimicrobial activity against carbapenemase-non-producing Pseudomonas pseudoalcaligenes assessed as inhibition of bacterial growth incubated for 18 hrs by CLSI based serial broth dilution method; settings: Ectopseudomonas oleovorans; how it was run: as §1

| MIC (Acinetobacter baumannii [1]) [mg/L] | MIC (Acinetobacter baumannii [2]) [mg/L] | MIC (Acinetobacter baumannii [3]) [mg/L] | MIC (Enterobacter cloacae) [mg/L] | MIC (Klebsiella pneumoniae [4]) [mg/L] | MIC (Klebsiella pneumoniae [5]) [mg/L] | MIC (Klebsiella pneumoniae [6]) [mg/L] | MIC (Klebsiella pneumoniae [7]) [mg/L] | MIC (Klebsiella pneumoniae [8]) [mg/L] | MIC (Klebsiella pneumoniae [9]) [mg/L] | MIC (Pseudomonas oleovorans) [mg/L] | SMILES |
| --- | --- | --- | --- | --- | --- | --- | --- | --- | --- | --- | --- |
| 12.5 (≈ 8.22 µM) | 25 (≈ 16.4 µM) | 25 (≈ 16.4 µM) | 3.13 (≈ 2.06 µM) | 6.25 (≈ 4.11 µM) | 6.25 (≈ 4.11 µM) | 6.25 (≈ 4.11 µM) | 12.5 (≈ 8.22 µM) | 6.25 (≈ 4.11 µM) | 6.25 (≈ 4.11 µM) | 50 (≈ 32.9 µM) | CCCCCCCC(=O)N[C@@H](C(=O)N[C@H](CCN)C(=O)NCC(=O)N[C@H](CO)C(=O)N[C@H](Cc1c[nH]c2ccccc12)C(=O)N[C@@H](CO)C(=O)N[C@@H](CCN)C(=O)N[C@H](CCN)C(=O)N[C@@H](Cc1ccccc1)C(=O)N[C@@H](CCC(=O)O)C(=O)N[C@H](C(=O)N[C@@H](C(=O)N[C@@H](C)C(=O)O)[C@@H](C)CC)C(C)C)C(C)C |
| 6.25 (≈ 3.89 µM) | 25 (≈ 15.6 µM) | 25 (≈ 15.6 µM) | 25 (≈ 15.6 µM) | 50 (≈ 31.2 µM) | 50 (≈ 31.2 µM) | 25 (≈ 15.6 µM) | 50 (≈ 31.2 µM) | 25 (≈ 15.6 µM) | 25 (≈ 15.6 µM) | 100 (≈ 62.3 µM) | CCCCCCCC(=O)N[C@@H](C(=O)N[C@H](CCCCN)C(=O)NCC(=O)N[C@H](CO)C(=O)N[C@H](Cc1c[nH]c2ccccc12)C(=O)N[C@@H](CO)C(=O)N[C@@H](CCCCN)C(=O)N[C@H](CCCCN)C(=O)N[C@@H](Cc1ccccc1)C(=O)N[C@@H](CCC(=O)O)C(=O)N[C@H](C(=O)N[C@@H](C(=O)N[C@@H](C)C(=O)O)[C@@H](C)CC)C(C)C)C(C)C (HELM PEPTIDE1{[CCCCCCCC(=O)[*:2]].[dV].[dK].G.[dS].[dW].S.K.[dK].F.E.V.[CC[C@H](C)[C@@H](N[*:1])C(=O)[*:2]].A}$$$$V2.0) |
| > 100 | > 100 | > 100 | > 100 | > 100 | > 100 | > 100 | > 100 | > 100 | > 100 | > 100 | CCCCCCCC(=O)N[C@@H](C(=O)N[C@H](CCCCN)C(=O)NCC(=O)N[C@H](CO)C(=O)N[C@H](Cc1c[nH]c2ccccc12)C(=O)N[C@@H](CO)C(=O)N[C@@H](CCCCN)C(=O)N[C@H](CCCCN)C(=O)N[C@@H](Cc1ccccc1)C(=O)N[C@@H](CCC(=O)O)C(=O)N[C@H](C(=O)N[C@@H](C(=O)N[C@@H](C)C(=O)O)C(C)C)C(C)C)C(C)C (HELM PEPTIDE1{[CCCCCCCC(=O)[*:2]].[dV].[dK].G.[dS].[dW].S.K.[dK].F.E.V.[dV].A}$$$$V2.0) |
| 25 (≈ 16.6 µM) | 100 (≈ 66.4 µM) | 50 (≈ 33.2 µM) | 6.25 (≈ 4.15 µM) | 12.5 (≈ 8.3 µM) | 12.5 (≈ 8.3 µM) | 25 (≈ 16.6 µM) | 12.5 (≈ 8.3 µM) | 12.5 (≈ 8.3 µM) | 12.5 (≈ 8.3 µM) | 50 (≈ 33.2 µM) | CCCCCCCC(=O)N[C@@H](C(=O)N[C@H](CCN)C(=O)NCC(=O)N[C@H](CO)C(=O)N[C@H](Cc1c[nH]c2ccccc12)C(=O)N[C@@H](CO)C(=O)N[C@@H](CCN)C(=O)N[C@H](CCN)C(=O)N[C@@H](Cc1ccccc1)C(=O)N[C@@H](CCC(=O)O)C(=O)N[C@H](C(=O)N[C@@H](C(=O)N[C@@H](C)C(=O)O)C(C)C)C(C)C)C(C)C (Octanoyl-[dV][dDab]G[dS][dW]S[Dab][dDab]FEV[dV]A-OH) |
| 50 (≈ 31.7 µM) | 25 (≈ 15.9 µM) | 50 (≈ 31.7 µM) | 25 (≈ 15.9 µM) | 50 (≈ 31.7 µM) | 25 (≈ 15.9 µM) | 25 (≈ 15.9 µM) | 25 (≈ 15.9 µM) | 25 (≈ 15.9 µM) | 25 (≈ 15.9 µM) | 25 (≈ 15.9 µM) | CCCCCCCC(=O)N[C@@H](C(=O)N[C@H](CCCCN)C(=O)NCC(=O)N[C@H](CO)C(=O)N[C@H](Cc1c[nH]c2ccccc12)C(=O)N[C@@H](CO)C(=O)N[C@@H](CCCCN)C(=O)N[C@H](CCN)C(=O)N[C@@H](Cc1ccccc1)C(=O)N[C@@H](CCC(=O)O)C(=O)N[C@H](C(=O)N[C@@H](C(=O)N[C@@H](C)C(=O)O)[C@@H](C)CC)C(C)C)C(C)C (Octanoyl-[dV][dK]G[dS][dW]SK[dDab]FEV[d(aIle)]A-OH) |
| 100 (≈ 64.6 µM) | 50 (≈ 32.3 µM) | 50 (≈ 32.3 µM) | 25 (≈ 16.1 µM) | 100 (≈ 64.6 µM) | 25 (≈ 16.1 µM) | 25 (≈ 16.1 µM) | 25 (≈ 16.1 µM) | 25 (≈ 16.1 µM) | 25 (≈ 16.1 µM) | 12.5 (≈ 8.07 µM) | CCCCCCCC(=O)N[C@@H](C(=O)N[C@H](CCCN)C(=O)NCC(=O)N[C@H](CO)C(=O)N[C@H](Cc1c[nH]c2ccccc12)C(=O)N[C@@H](CO)C(=O)N[C@@H](CCCN)C(=O)N[C@H](CCN)C(=O)N[C@@H](Cc1ccccc1)C(=O)N[C@@H](CCC(=O)O)C(=O)N[C@H](C(=O)N[C@@H](C(=O)N[C@@H](C)C(=O)O)[C@@H](C)CC)C(C)C)C(C)C (Octanoyl-[dV][dOrn]G[dS][dW]S[Orn][dDab]FEV[d(aIle)]A-OH) |
| 12.5 (≈ 8 µM) | 50 (≈ 32 µM) | 50 (≈ 32 µM) | 6.25 (≈ 4 µM) | 12.5 (≈ 8 µM) | 25 (≈ 16 µM) | 25 (≈ 16 µM) | 25 (≈ 16 µM) | 6.25 (≈ 4 µM) | 25 (≈ 16 µM) | 50 (≈ 32 µM) | CCCCCCCC(=O)N[C@@H](C(=O)N[C@H](CCCN)C(=O)NCC(=O)N[C@H](CO)C(=O)N[C@H](Cc1c[nH]c2ccccc12)C(=O)N[C@@H](CO)C(=O)N[C@@H](CCCN)C(=O)N[C@H](CCCN)C(=O)N[C@@H](Cc1ccccc1)C(=O)N[C@@H](CCC(=O)O)C(=O)N[C@H](C(=O)N[C@@H](C(=O)N[C@@H](C)C(=O)O)[C@@H](C)CC)C(C)C)C(C)C (Octanoyl-[dV][dOrn]G[dS][dW]S[Orn][dOrn]FEV[d(aIle)]A-OH) |
| 25 (≈ 16.1 µM) | 25 (≈ 16.1 µM) | 50 (≈ 32.3 µM) | 12.5 (≈ 8.07 µM) | 50 (≈ 32.3 µM) | 25 (≈ 16.1 µM) | 12.5 (≈ 8.07 µM) | 12.5 (≈ 8.07 µM) | 12.5 (≈ 8.07 µM) | 12.5 (≈ 8.07 µM) | 6.25 (≈ 4.04 µM) | CCCCCCCC(=O)N[C@@H](C(=O)N[C@H](CCCN)C(=O)NCC(=O)N[C@H](CO)C(=O)N[C@H](Cc1c[nH]c2ccccc12)C(=O)N[C@@H](CO)C(=O)N[C@@H](CCCN)C(=O)N[C@H](CCCN)C(=O)N[C@@H](Cc1ccccc1)C(=O)N[C@@H](CCC(=O)O)C(=O)N[C@H](C(=O)N[C@@H](C(=O)N[C@@H](C)C(=O)O)C(C)C)C(C)C)C(C)C (Octanoyl-[dV][dOrn]G[dS][dW]S[Orn][dOrn]FEV[dV]A-OH) |
